In publication PMC9926120 (The Journal of Biological Chemistry, 2022):

T1: MBP-scRev7 (Saccharomyces cerevisiae, UniProt P38927)
T1 sequence (P38927 1-245): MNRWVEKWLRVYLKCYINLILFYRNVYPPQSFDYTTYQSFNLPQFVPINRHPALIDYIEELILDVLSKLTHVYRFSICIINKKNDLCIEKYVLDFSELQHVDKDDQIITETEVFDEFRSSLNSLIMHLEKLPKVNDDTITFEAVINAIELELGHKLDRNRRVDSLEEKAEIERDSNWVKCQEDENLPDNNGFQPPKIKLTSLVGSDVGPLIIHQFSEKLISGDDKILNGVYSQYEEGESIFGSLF

T2: scRev7 fused to the maltose binding protein (MBP-scRev7) (S. cerevisiae, UniProt P38927 1-245)
T2 sequence: T1 sequence (P38927 1-245)

T3: scRev3-RBM12 (residues 510-629), co-expressed with scRev7 (S. cerevisiae, UniProt P14284 510-629)
T3 sequence: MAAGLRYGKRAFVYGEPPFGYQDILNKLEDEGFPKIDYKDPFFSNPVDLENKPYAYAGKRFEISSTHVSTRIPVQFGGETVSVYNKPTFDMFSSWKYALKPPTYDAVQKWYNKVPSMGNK

T4: truncated scRev3 fragment containing RBM2, but not RBM1 (residues 545-629) (S. cerevisiae, UniProt P14284 545-629)
T4 sequence: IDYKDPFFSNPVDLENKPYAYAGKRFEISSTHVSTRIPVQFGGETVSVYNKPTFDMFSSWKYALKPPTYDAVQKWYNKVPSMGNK

B1: scRev3-RBM2 peptide (residues 595-629) used for ITC (peptide)
peptide: KPTFDMFSSWKYALKPPTYDAVQKWYNKVPSMGNK
B2: scRev3-RBM2 (residues 595-629), co-expressed with scRev7 (domain or fragment)
chain: B1 peptide
B3: His-tagged scRev7 (S. cerevisiae Rev7) (natural protein)
chain: T1 sequence (P38927 1-245)
B4: scRev3-RBM12: scRev3-RBM12 (residues 510–629), longer scRev3 construct containing both RBMs (protein)
chain: T3 sequence
B5: scRev3-RBM1 peptide (residues 510-544) used for ITC (peptide)
peptide: MAAGLRYGKRAFVYGEPPFGYQDILNKLEDEGFPK

Tests used:
[1] = test system: scRev7; assay: SEC oligomeric state and stoichiometry; design: species or system S. cerevisiae; conditions: 20 mM Tris, 100 mM NaCl, 2 mM EDTA, 1 mM DTT, pH 8
In short: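 scRev7 (MCS-1) co-expressed with scRev3 fragments or mutants (MCS-2) from pETDuet-1 in E. coli BL21(DE3); empty MCS-2 for apo-scRev7. Grown in 1L LB at 37 °C, induced with 1 mM IPTG at 20 °C overnight. Lysed by sonication in 20 mM sodium phosphate, 300 mM NaCl, 10 mM imidazole. Cobalt affinity, then Superdex 75 or 200 SEC with comparison of elution volumes.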

[2] = target: T1, MBP-scRev7; assay: ITC of scRev3 peptides titrated into MBP-scRev7; type: binding, S. cerevisiae; conditions: 25 °C, 50 mM Tris, 100 mM NaCl, pH 8.4, 300 μM peptide titrated into 30 μM MBP-scRev7 in 2.5 μl increments, Fig. S5C
[3] = target: T2, scRev7 fused to the maltose binding …; assay: ITC
[4] = target: B3; assay: AUC
[5] = target: T3, scRev3-RBM12 (residues 510-629), …; assay: AUC
[6] = target: T4, truncated scRev3 fragment containing …; assay: SEC
[7] = test system: scRev7; assay: Y2H of scRev7 and scRev3 fragments; type: binding, S. cerevisiae; conditions: scRev7-AD with scRev3 fragment-BD; yeast PJ694-A, 5 to 7 days at 30 °C
In short: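 GAL4 AD and BD fusions of scRev7 and scRev3 RBM1, RBM2 or RBM12 (WT or mutant), tested in both orientations. Cells were transformed with 2.0 ug of each vector and grown in -LW broth at 30 °C for 3 to 5 days. They were then pelleted, resuspended in sterile water to normalise OD, serially diluted, and plated on -LW and -AHLW. Controls were empty vectors (negative) and AD/BD-fused mouse Rev7 dimerization (positive).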

scRev7/scRev3-RBM2: scRev7 co-expressed with scRev3-RBM2, 1:1 complex
SEC elution volume comparison [1]: elute at similar volumes

apo-scRev7: scRev7 overexpressed alone (MCS-2 of pETDuet-1 empty)
SEC elution volume comparison [1]: elute at similar volumes

scRev3-zipper: scRev3-zipper (residues 573–594), linker region preceding RBM2 (SSTHVSTRIPVQFGGETVSVYN)
binding (heat release) [2]: no heat release that would be consistent with binding

scRev7/scRev3-RBM1: scRev7 co-expressed with scRev3-RBM1
SEC elution volume comparison [1]: elute at similar volumes

B1
stoichiometry N [3]: 1

B2
stoichiometry N [4]: 1

B3
stoichiometry N [5]: 2 scRev7 per scRev3-RBM12
stoichiometry N [6]: 1

B4
growth on -AHLW plates [7]: yeast grew on plates lacking adenine, histidine, leucine, and tryptophan

B5
stoichiometry N [3]: 1
